For one series, the target named is T1, Cytochrome P450 2D26 (Rattus norvegicus, UniProt P10634).
T1 sequence (P10634 whole entry): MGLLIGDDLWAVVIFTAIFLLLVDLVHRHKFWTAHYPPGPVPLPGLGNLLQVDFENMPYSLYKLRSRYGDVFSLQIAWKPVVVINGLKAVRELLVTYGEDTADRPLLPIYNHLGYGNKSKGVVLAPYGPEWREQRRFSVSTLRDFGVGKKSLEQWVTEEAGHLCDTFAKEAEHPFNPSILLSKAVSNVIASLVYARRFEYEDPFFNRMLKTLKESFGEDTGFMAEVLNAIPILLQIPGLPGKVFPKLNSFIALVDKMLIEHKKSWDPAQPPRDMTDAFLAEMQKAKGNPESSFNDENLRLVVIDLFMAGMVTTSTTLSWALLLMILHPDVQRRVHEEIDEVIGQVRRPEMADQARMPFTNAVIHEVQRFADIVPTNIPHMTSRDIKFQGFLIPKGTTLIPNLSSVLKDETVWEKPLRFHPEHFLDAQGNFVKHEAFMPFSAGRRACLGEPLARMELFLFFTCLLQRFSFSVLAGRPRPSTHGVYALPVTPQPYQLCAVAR
As to the kind of experiment: Prodrug conversion assessed as rat recombinant CYP2D2-mediated (Z)-N'-hydroxy-6-(5-(5-((Z)-N'-methoxycarbamimidoyl)pyridin-2-yl)furan-2-yl) nicotinimidamide formation at 5 uM after 180 mins incubation by HPLC-UV chromatogram. It counts as ADME. The following applies: recombinant enzyme, 15 min, in the assay text read “15 mins” for “180 mins”. The procedure, abridged:
(§1)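 Insect-cell-expressed human or rat P450 (with NADPH-P450 reductase, some also with cytochrome b5) at 0.1 pmol/µL in 100 mM potassium phosphate pH 7.4 with 10 mM MgCl2. DB868 (for M1) or M1 (for M2) was added at 5 µM (0.5% DMSO) and started with 2 mM NADPH. Stopped after 15 min with ice-cold acetonitrile, then HPLC-UV. Duplicate incubations.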

In series [1] the test system is Liver microsome. As to the kind of experiment: Drug metabolism in human liver microsomes assessed as (Z)-N'-hydroxy-6-(5-(5-((Z)-N'-methoxycarbamimidoyl)pyridin-2-yl)furan-2-yl nicotinimidamide formation measured by HPLC-MS/MS analysis. It counts as ADME. In short, it runs like this: (§2)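 M1 formation kinetics: HLM or RLM (0.5 mg/mL) in phosphate pH 7.4 with MgCl2, DB868 0.1–100 µM, started with 2 mM NADPH. Run 5 min (HLM) or 10 min (RLM) under initial-rate conditions (<20% consumption) in triplicate. Quantified by HPLC/MS/MS with d6-DB868 internal standard. Fitted to a one-enzyme (HLM) or two-enzyme (RLM) Michaelis–Menten model; Clint = Vmax/Km.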
In general terms: Liver microsomes are a subcellular fraction often used to study metabolism.

For another series, the target named is T2, Cytochrome P450 1A2 (Rattus norvegicus, UniProt P04799).
T2 sequence (P04799 whole entry): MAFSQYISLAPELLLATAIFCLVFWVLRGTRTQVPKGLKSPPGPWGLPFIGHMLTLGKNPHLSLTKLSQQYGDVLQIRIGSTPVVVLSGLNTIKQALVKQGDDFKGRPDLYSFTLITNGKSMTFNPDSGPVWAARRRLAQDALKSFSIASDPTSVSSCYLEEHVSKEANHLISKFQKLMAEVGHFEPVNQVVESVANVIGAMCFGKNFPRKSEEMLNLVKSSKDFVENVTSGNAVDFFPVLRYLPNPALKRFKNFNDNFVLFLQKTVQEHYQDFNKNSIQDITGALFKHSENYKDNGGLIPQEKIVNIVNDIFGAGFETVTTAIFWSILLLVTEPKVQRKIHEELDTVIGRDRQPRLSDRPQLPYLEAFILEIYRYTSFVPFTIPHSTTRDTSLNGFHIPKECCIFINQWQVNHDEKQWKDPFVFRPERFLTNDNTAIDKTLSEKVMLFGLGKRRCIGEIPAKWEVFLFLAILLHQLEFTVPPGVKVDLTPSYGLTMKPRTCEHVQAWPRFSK
As to the kind of experiment: Prodrug conversion assessed as rat recombinant CYP1A2-mediated (3Z,3'Z)-6,6'-(furan-2,5-diyl)bis(N'-hydroxynicotinimidamide) formation at 5 uM after 180 mins incubation by HPLC-UV chromatogram. It counts as ADME. The conditions noted are these: recombinant enzyme, 15 min, in the assay text read “15 mins” for “180 mins”. In short, it runs like this: as §1

Series [2] has as its system Trypanosoma brucei rhodesiense. The experiment in a line: Antitrypanosomal activity against Trypanosoma brucei rhodesiense STIB900 infected po dosed mouse model. It is filed as functional.
A short description of series [3]: Drug metabolism in sandwich-cultured human hepatocytes assessed as fold increase in DB829 at 10 uM after 2 hrs of incubation by HPLC-MS/MS analysis. It counts as ADME, cell-based, Hepatocyte. The procedure, abridged: (§3)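 Sandwich-cultured hepatocytes were used on day 5 (human) or day 4 (rat) and rinsed with warm phenol-red-free DMEM. They were then exposed to 10 µM DB868 (0.1–0.2% DMSO) at 37°C. Medium and methanol/water cell lysates were collected at 0.5, 2, 4 and 24 h. Analytes were quantified by HPLC/MS/MS with deuterated internal standards; protein by Bradford. Replicates: 6 (human) or 4 (rat).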

For the next series, the target named is T3, Cytochrome P450 4F2 (Homo sapiens, UniProt P78329).
T3 sequence (P78329 whole entry): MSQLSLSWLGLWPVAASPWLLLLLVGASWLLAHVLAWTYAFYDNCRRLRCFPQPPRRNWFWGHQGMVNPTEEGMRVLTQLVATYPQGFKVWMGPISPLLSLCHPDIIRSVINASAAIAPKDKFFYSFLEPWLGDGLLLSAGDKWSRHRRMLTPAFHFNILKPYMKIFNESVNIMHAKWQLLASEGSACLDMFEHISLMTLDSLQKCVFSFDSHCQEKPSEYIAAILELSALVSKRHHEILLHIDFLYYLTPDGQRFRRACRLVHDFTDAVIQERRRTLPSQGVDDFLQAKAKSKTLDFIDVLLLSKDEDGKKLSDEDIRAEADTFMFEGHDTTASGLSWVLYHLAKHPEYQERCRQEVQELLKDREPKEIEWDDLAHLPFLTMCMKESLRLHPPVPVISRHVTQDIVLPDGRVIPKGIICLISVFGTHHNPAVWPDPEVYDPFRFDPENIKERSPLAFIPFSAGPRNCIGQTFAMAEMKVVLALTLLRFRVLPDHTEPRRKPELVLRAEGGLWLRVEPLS
As to the kind of experiment: Prodrug conversion assessed as human recombinant CYP4F2-mediated (Z)-N'-hydroxy-6-(5-(5-((Z)-N'-methoxycarbamimidoyl)pyridin-2-yl)furan-2-yl) nicotinimidamide formation at 5 uM after 180 mins incubation by HPLC-UV chromatogram. The conditions noted are these: recombinant enzyme, 15 min, in the assay text read “15 mins” for “180 mins”. It counts as ADME. The procedure, abridged:
as §1

A short description of series [4]: Drug metabolism in sandwich-cultured human hepatocytes assessed as (3Z,3'Z)-6,6'-(furan-2,5-diyl)bis(N'-hydroxynicotinimidamide) at 10 uM after 4 hrs of incubation by HPLC-MS/MS analysis. It counts as ADME, cell-based, Hepatocyte. In short, it runs like this:
as §3

The test system of series [5] is Liver microsome. As to the kind of experiment: Drug metabolism in rat liver microsomes assessed as (Z)-N'-hydroxy-6-(5-(5-((Z)-N'-methoxycarbamimidoyl)pyridin-2-yl)furan-2-yl nicotinimidamide formation measured by HPLC-MS/MS analysis. It counts as ADME. The procedure, abridged: as §2
Series [6] in a line: Drug metabolism in sandwich-cultured rat hepatocytes assessed as (Z)-6-(5-(5-carbamimidoylpyridin-2-yl)furan-2-yl)-N'methoxynicotinimidamide at 10 uM after 4 hrs of incubation by HPLC-MS/MS analysis. It counts as ADME, cell-based, Hepatocyte. In short, it runs like this:
as §3

The nature of series [7]: Drug metabolism in sandwich-cultured rat hepatocytes assessed as DB829 at 10 uM after 24 hrs of incubation by HPLC-MS/MS analysis. It is filed as ADME, cell-based, Hepatocyte. The procedure, abridged: as §3

Usually Km stands for the concentration of substrate that gives half-maximal velocity. As for `CO/N=C(\N)c1ccc(-c2ccc(-c3ccc(/C(N)=N/OC)cn3)o2)nc1.Cl`, the Drug metabolism entry (on Cytochrome P450 2D26; on Cytochrome P450 1A2; on Cytochrome P450 4F2; in [4]; in series [6]; in [7]) was “metabolite_detected” in each case. The Km is 11 µM in the series with Liver microsome [1] and 0.5 µM in the series with Liver microsome [5]. In series [2], this molecule displayed an Activity of 100%. Also, the “fold change (FC)” value in series [3] is reported as 13.

For the origin of these results see ChEMBL document CHEMBL3525966, “Compartmental and enzyme kinetic modeling to elucidate the biotransformation pathway of a centrally acting antitrypanosomal prodrug” (Drug Metab Dispos, 2013).
